Source: PubChem
This is a sample that favours compounds with a hit; in the whole collection about 3.7% have one here.
CFTR F508del cor: correctors of CFTR F508del function in bronchial epithelial cells | 0.36% of 350,000 active | activity (quench increase), % at 7.58 µM | CFBE cells, YFP halide quenching; stimulated with forskolin plus potentiator P3; % fluorescence drop versus neutral controls | AID 720511;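 active means mean added fluorescence quench of at least 8% versus neutral control, with both replicates also reaching 8%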;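 further: cells transiently co-express mutant CFTR-F508del with the halide-sensitive YFP; corrector assay measuring rescue of mutant channel to the surface after 24 h compound exposure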
ERAP1 inh: inhibitors of human ERAP1 aminopeptidase. Q9NZ08. 0.15% of 340,000 active. AID 652197. recombinant ERAP1, Leu-AMC fluorescence, 60 min. inhibition, % at 10.7 µM;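 active means mean replicate inhibition of at least 30%, or all replicates individually reaching that 30% level; inactive means mean below 30% and not every replicate reaching it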;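 further: 0% = neutral control wells and 100% = L-leucinethiol positive control wells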
DENV2 CPE rescue: inhibitors of DENV2 cytopathic effect | DENV2-infected cells, cytopathic effect rescue, plate reader | CPE inhibition, % at 9.99 µM | 1.7% of 350,000 active; in the data active means CPE inhibition above about 20%, passing the limit was not always enough; tested in BHK-21 cells;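 further: 0% = median of neutral control wells and 100% = median of positive control wells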
FGF22 binding: binders of recombinant human FGF22 by thermal shift; Q9HCT0; SYPRO orange fluorescence; percent of sucrose octasulfate shift, DMSO zero; activity (Tm shift, normalised), % at 9.99 µM; 1.5% of 340,000 active; AID 651658;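 active means mean Tm shift, scaled 0 neutral to 100 positive control, at about 1.3% or above, every replicate too, limit read from the data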
E-selectin induc: induces E-selectin expression in human endothelial cells; P16581; HUVEC E-selectin immunofluorescence imaging; normalized: neutral wells 0, TNF-alpha wells 100; activation, % at 7.58 µM; 0.37% of 260,000 active;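 active means mean E-selectin-positive cell signal at least 10% of the positive control, reached in at least 60% of replicates, without over 20% cell loss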
Target sequence (P16581 whole entry, looked up): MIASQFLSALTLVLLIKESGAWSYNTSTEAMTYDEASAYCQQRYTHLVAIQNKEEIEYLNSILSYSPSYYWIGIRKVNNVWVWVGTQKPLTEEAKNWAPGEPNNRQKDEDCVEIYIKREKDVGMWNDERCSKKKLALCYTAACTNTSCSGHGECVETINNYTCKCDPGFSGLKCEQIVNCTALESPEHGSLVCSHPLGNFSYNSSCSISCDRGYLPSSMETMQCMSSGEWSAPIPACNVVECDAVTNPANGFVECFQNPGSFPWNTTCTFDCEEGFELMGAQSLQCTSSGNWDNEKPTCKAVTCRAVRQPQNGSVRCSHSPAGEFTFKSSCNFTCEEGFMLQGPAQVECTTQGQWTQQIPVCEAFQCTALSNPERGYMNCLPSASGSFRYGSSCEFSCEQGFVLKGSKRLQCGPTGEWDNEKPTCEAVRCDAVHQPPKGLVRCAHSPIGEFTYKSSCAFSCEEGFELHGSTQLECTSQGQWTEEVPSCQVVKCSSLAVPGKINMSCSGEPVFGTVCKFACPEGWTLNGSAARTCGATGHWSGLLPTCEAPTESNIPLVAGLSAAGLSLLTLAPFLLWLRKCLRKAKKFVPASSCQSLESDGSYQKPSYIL
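Read-out basis: % PE-positive cells; Test system: HUVEC primary endothelial cells; Technique: immunofluorescence imaging; Dosing: single-point compound dose.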
The depositor's hits bear a star; · = no result given.

SMILES	CFTR F508del cor	ERAP1 inh	DENV2 CPE rescue	FGF22 binding	E-selectin induc
C[C@@H]1CCCCO[C@@H](CN(C)Cc2ccc(Cl)c(Cl)c2)[C@@H](C)CN([C@@H](C)CO)C(=O)c2cc(NS(=O)(=O)c3ccccc3)ccc2O1	1	-3	23*	1	0
C#CC[N+](C)(C)CCCCCCCCCCCC	·	10	1	0	·
O=C(NCCNC(=O)c1ccc(F)cc1)c1ccc(F)cc1	1	·	-2	0	0
CC(C)NC(=O)N(C)C[C@@H]1Oc2ccc(NS(C)(=O)=O)cc2C(=O)N([C@@H](C)CO)C[C@@H]1C	-3	2	20*	·	0
COc1ccccc1C(=O)Nc1ccc2c(c1)C(=O)N(C)C[C@H](OC)[C@@H](C)CN(C)[C@H](C)CO2	1	-2	5	0	0
Cc1ccc(-c2nc3ccc([N+](=O)[O-])cc3[nH]2)cc1	1	6	-3	1.5*	1
N#C[C@H]1[C@@H](c2ccccc2-c2ccccc2)[C@@H](CO)N1C(=O)NC1CCCCC1	0	-2	-15	·	0
C[C@@H]1CN([C@@H](C)CO)C(=O)c2cc(NC(=O)CCCCCC(=O)Nc3ccccc3N)ccc2O[C@@H]1CN(C)CC1CCCCC1	1	1	-3	0	0
CC1(S(=O)(=O)O)CC(=O)c2ccccc2C1=O (configuration not stated)	8.1*	-4	-6	0	0
CC(Cc1ccccc1)C(=O)NCc1ccncc1 (configuration not stated)	-1	1	·	0	0
CC(=O)c1c(C)nc(-c2ccc(OCC(=O)Nc3ccccc3)cc2)n1O	-2	-4	-1	0	2
COc1ccc(S(=O)(=O)N2CCC(C(=O)N[C@H](C(=O)NCc3ccccc3)C(C)C)CC2)cc1	1	-3	47*	44*	0
O=C(OCc1ccccc1)c1cnc(Cl)c(Cl)c1	-3	1	-1	0	0
O=c1cc(-c2ccc([N+](=O)[O-])cc2)c2ccc(O)cc2o1	0	-3	-6	45*	0
CN(C)C(=O)c1ccc(-c2ccccc2[C@H]2[C@@H](C#N)N(C(=O)C3CCC3)[C@H]2CO)cc1	1	-1	24*	0	0
CC1=Nc2cc(C(=O)NCC3CCCO3)ccc2Sc2ccc(C)cc21 (configuration not stated)	10*	1	8	0	·
O=C(O)CCCCCCCCc1cn(CCc2c[nH]c3ccccc23)nn1	1	-11	21*	0	0
Cc1ccc(NC(=O)CN(C)C(=O)COc2ccc(C(=O)c3ccc(F)cc3)cc2)cc1	4	3	-1	44*	·
C[C@H](NC(=O)C[C@@H]1C[C@@H]2c3cc(NC(=O)c4cccnc4)ccc3O[C@@H]2[C@H](CO)O1)c1ccccc1	-1	2	-3	0	0
C[C@H](CO)N1C[C@H](C)[C@H](CN(C)Cc2ccccc2)Oc2ccc(NS(=O)(=O)c3ccc(Cl)cc3)cc2CC1=O	-1	1	28*	0	0
CCOc1ccccc1C(N)=O	0	5	-11	0	·
Cc1n[nH]c(=O)c2c(NC(=O)CSc3nnc(C4CC4)n3C)oc(C)c12	1	3	39*	0	·
O=[N+]([O-])c1ccc(Oc2ccc(/C=N/O)cc2)nc1	-1	4	-4	43*	·
O=C(O)CC1=C(Nc2ccccc2)C(=O)N(c2ccccc2)C1c1ccc(F)cc1 (configuration not stated)	2	-1	12	43*	·
CO[C@@H]1CN(C)C(=O)c2cc(NC(=O)Nc3cccc(F)c3)ccc2OC[C@@H](C)N(C)C[C@H]1C	1	-2	5	0	0
SMILES	CFTR F508del cor	ERAP1 inh	DENV2 CPE rescue	FGF22 binding	E-selectin induc
COC(=O)C[C@H]1CC[C@@H]2[C@H](COC[C@H](O)CN2C(=O)Nc2cccc(F)c2)O1	-1	2	-1	1	0
CO[C@H]1CN(C)C(=O)c2ccc(NC(=O)c3ccc(F)cc3)cc2OC[C@H](C)N(C(=O)CC2CC2)C[C@H]1C	0	·	·	·	0
C/C=C/c1ccc([C@@H]2[C@@H](CO)N(C(C)=O)C23CN(C(=O)NC2CCCC2)C3)cc1	3	2	9	·	0
O=[N+]([O-])c1ccc(/C=N/N2CCCCC2)cc1	2	2	33*	0	0
CC(C)N1CCc2c(sc(NC(=O)c3ccc([N+](=O)[O-])o3)c2C(N)=O)C1	15*	9	-3	0	-1
C[C@@H]1CCCCO[C@@H](CN(C)C(=O)NC2CCCCC2)[C@@H](C)CN([C@@H](C)CO)C(=O)c2cc(NC(=O)Nc3ccccc3)ccc2O1	0	-2	45*	1	0
O=C(c1ccccn1)N1C[C@@H]2[C@H](c3ccccc31)[C@@H](CO)N2C(=O)Cc1ccccc1	-1	-3	-1	0	0
O=C(c1ccccn1)N1CC(=O)N2[C@H](C1)[C@H](c1ccc(C#CCc3ccccc3)cc1)[C@@H]2CO	5	0	54*	·	0
